Assay results: paper PMC6315097 (The Korean Journal of Physiology & Pharmacology : Official …, 2018)

Key:
[1] = target: T1, human SGLT2 (Homo sapiens, UniProt P31639); experiment: [14C]-AMG uptake inhibition in HEK293 cells stably expressing human SGLT2; type: cell-based; conditions: human SGLT2 vs human SGLT1, in vitro
T1 sequence (P31639 1-672): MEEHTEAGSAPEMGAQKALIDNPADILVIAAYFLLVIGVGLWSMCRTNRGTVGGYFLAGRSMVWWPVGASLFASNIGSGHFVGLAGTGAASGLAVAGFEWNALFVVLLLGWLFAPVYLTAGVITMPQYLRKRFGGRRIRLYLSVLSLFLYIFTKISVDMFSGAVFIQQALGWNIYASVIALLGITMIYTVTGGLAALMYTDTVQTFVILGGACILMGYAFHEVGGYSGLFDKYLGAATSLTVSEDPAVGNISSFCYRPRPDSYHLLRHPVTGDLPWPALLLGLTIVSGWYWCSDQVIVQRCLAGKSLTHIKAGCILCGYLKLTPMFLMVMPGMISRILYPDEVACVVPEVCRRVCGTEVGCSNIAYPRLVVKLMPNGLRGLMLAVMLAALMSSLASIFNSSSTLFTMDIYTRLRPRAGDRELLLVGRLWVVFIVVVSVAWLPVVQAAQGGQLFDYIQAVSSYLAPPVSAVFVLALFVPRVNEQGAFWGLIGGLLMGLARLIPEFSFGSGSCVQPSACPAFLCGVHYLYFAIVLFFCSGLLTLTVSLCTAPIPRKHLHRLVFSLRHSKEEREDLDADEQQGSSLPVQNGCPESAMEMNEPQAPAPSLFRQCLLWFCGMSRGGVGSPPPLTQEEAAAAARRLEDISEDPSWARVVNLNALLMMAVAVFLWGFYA

[2] = Pharmacokinetic profiles in male C57BL/6 mice; type: in vivo; conditions: for AUC(0-t): AUC0-24hr
[3] = test system: male C57BL/6 mice; experiment: Urinary glucose excretion over 24 h in normoglycemic mice; type: in vivo; conditions: single oral dose 3 mg/kg with 2 g/kg glucose, 24 h urine
Outline: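 Male C57BL/6 mice, 8 weeks old, 3 per group, allocated by body weight and fasted overnight. […] Urine collected in metabolism cages over 24 h. Urine volume and glucose measured by clinical chemistry analyser and normalised to body weight.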

[4] = test system: male C57BL/6 mice; experiment: Oral glucose tolerance test in normoglycemic mice; type: in vivo
Outline: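 Male C57BL/6 mice, 8 weeks old, fasted 16 h. Test compound given orally 30 min before a glucose load of 2 g/kg (10 ml/kg). Tail-nick blood glucose read by glucose strip before loading and at 0, 15, 30, 60 and 120 min after. Glucose AUC0–120min calculated by the trapezoidal rule. n=6; mean±S.E.M.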

[5] = test system: male C57BL/6 mice; experiment: Total GLP-1 in plasma after glucose loading in normoglycemic mice; type: in vivo; conditions: 30 min after glucose loading
Outline: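 Fasted (16 h) 8-week-old male C57BL/6 mice, 7 per group, dosed orally with test compound or vehicle 30 min before a 2 g/kg glucose load. Plasma collected from the subclavian vein 30 min after loading. Total GLP-1 measured by multispecies ELISA. One-way ANOVA with Dunnett's test versus vehicle.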

[6] = test system: db/db mice; experiment: 4-week repeated administration in db/db mice; type: in vivo; conditions: 4-week repeated oral dosing
Outline: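 Male db/db mice, 8 weeks old, 7 per group, allocated by HbA1c and blood glucose after a 16 h fast. Test compound given orally once daily for 28 days. HbA1c measured from tail-vein blood on days 0 and 28. Blood glucose checked twice weekly. Body weight taken daily. OGTT on day 29, 24 h after the last dose: glucose 2 g/kg, samples at −60, 0, 15, 30, 60 and 120 min. Mean±S.E.M.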

[7] = test system: mice; conditions: cited from earlier work
[8] = male, C57BL/6, mouse, plasma, po
[9] = male, C57BL/6, mouse, plasma, po, 0.3 mg/kg, mice
[10] = male, C57BL/6, mouse, plasma, po, 1 mg/kg, mice
[11] = single oral 1 mg/kg 30 min before glucose 2 g/kg

Compound | selectivity for SGLT2 over SGLT1 [1] | Tmax [2, 8] | half-life [2, 8] | AUC(0-t) [2, 9] | Cmax [2, 9] | AUC(0-t) [2, 10] | Cmax [2, 10] | AUC(0-t) ([2]; male, C57BL/6, mouse, plasma, po, 3 mg/kg, mice) | maximum plasma level ([2]; mice, single oral dose 0.1 mg/kg) | Urinary glucose excretion [3] | area under the curve (AUC) of glucose tolerance, OGTT 120 min ([4]; single oral 0.3 mg/kg 30 min before glucose 2 g/kg) | area under the curve (AUC) of glucose tolerance, OGTT 120 min [4, 11] | area under the curve (AUC) of glucose tolerance, OGTT 120 min ([4]; single oral 3 mg/kg 30 min before glucose 2 g/kg) | Total GLP-1 in plasma ([5]; single oral 0.3 mg/kg) | Total GLP-1 in plasma ([5]; single oral 1 mg/kg) | Total GLP-1 in plasma ([5]; single oral 3 mg/kg, 3 mg/kg) | change in body weight compared to vehicle-treated db/db mice [6] | effect on blood glucose increases during OGTT [4, 11] | reduction of glucose reabsorption ([7]; SGLT1 and SGLT2 double-knockout mice) | inhibition of glucose reabsorption ([7]; wild-type mice)
CCc1ccc(Cc2cc([C@@H]3O[C@H](CO)[C@@H](O)[C@H](O)[C@H]3O)cc3c2CCC3)cc1 [HM41322, (2S,3R,4R,5S,6R)-2-[7-(4-ethylbenzyl)-2,3-dihydro-1H-inden-5-yl]-6-(hydroxymethyl)tetrahydro-2H-pyran-3,4,5-triol] | 10 fold | 0.5 h | 3.1 h | 473 ng·h/mL | 142 ng/mL | 1300 ng·h/mL | 439 ng/mL | 5460 ng·h/mL | 142 ng/mL | 19.32±1.16 mg/g body weight | 303.3 ± 60.17 mg·h/dL | 228.5 ± 16.96 mg·h/dL | 170.7 ± 13.14 mg·h/dL | 15.0 ± 6.6 pM | 18.0 ± 5.0 pM | 34.2 ± 9.7 pM | did not induce a significant change in body weight | – | – | –
CCOc1ccc(Cc2cc([C@@H]3O[C@H](CO)[C@@H](O)[C@H](O)[C@H]3O)ccc2Cl)cc1 [Dapagliflozin, (1S)-1,5-anhydro-1-C-{4-chloro-3-[(4-ethoxyphenyl)methyl]phenyl}-D-glucitol, reference compound] | – | – | – | – | – | – | – | – | – | – | – | – | – | – | 15.5 ± 5.7 pM | – | did not induce a significant change in body weight | decreased blood glucose increases during OGTT | – | –
OC[C@H]1O[C@@H](c2ccc(Cl)c(Cc3ccc(O[C@H]4CCOC4)cc3)c2)[C@H](O)[C@@H](O)[C@@H]1O [Empagliflozin] | – | – | – | – | – | – | – | – | – | – | – | – | – | – | – | – | – | – | 100% | 56%
